In ChEMBL document CHEMBL1135477, “Antifungal agents. 10. New derivatives of 1-[(aryl)[4-aryl-1H-pyrrol-3-yl]methyl]-1H-imidazole, synthesis, anti-candida activity, and quantitative structure-analysis relationship studies” (J Med Chem, 2002):
In brackets after ≈: the same amount, converted by molar mass.

Experiments:
Assay type in all cases: functional
[1] = tested on: Candida; experiment: Tested in vitro for antifungal activity against Candida species. at pH 5.8; (range is from 4 to 8)
Procedure, shortened: (§1)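 Liquid serial-dilution MIC against 3 freshly isolated clinical Candida strains (two C. glabrata, one C. krusei) in Sabouraud broth at pH 7.2 or 5.8. Inoculum was 10³/mL after 18 h pre-culture at 37 °C, read at 24 h, 37 °C. Range was 0.25–256 μg/mL. Endpoint was no visible growth versus a DMSO/water blank.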

[2] = tested on: Candida albicans; experiment: IIn vitro antifungal activity against 40 strains of Candida albicans at pH 7.2; minimum inhibitory concentration (range is from 0.5 to 16)
Procedure, shortened: (§2)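 Broth serial-dilution MIC against 40 clinical C. albicans isolates from hospitalized patients, grown in Sabouraud broth at pH 7.2 or 5.8. Cells were pre-grown 18 h at 37 °C, inoculated at 10³/mL, and read at 24 h, 37 °C. Doubling dilutions ran 0.25–256 μg/mL from a DMSO/water solution. MIC was the lowest concentration with no visible growth against a DMSO/water blank.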

[3] = target: Lanosterol 14-alpha demethylase (Candida albicans (strain SC5314 / ATCC MYA-2876) (Yeast), UniProt P10613); experiment: Anticandida activity- (MIC90 compound) / (MIC90 bifonazole)
Sequence of Lanosterol 14-alpha demethylase (P10613 whole entry): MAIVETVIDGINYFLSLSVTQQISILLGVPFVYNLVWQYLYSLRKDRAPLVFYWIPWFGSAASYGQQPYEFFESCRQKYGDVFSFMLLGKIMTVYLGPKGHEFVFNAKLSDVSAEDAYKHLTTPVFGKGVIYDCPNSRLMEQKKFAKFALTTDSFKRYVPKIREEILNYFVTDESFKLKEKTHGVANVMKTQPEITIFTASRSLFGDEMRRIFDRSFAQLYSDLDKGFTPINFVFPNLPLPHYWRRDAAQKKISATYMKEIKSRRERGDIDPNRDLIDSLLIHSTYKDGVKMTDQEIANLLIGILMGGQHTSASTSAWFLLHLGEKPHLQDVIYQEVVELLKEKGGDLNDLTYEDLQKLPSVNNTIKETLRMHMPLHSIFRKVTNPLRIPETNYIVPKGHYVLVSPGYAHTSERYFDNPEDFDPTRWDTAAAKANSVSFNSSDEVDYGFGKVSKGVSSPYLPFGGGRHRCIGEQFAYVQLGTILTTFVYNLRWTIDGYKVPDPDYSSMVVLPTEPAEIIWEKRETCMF

[4] = tested on: Candida; experiment: Tested in vitro for antifungal activity against Candida species. at pH 5.8 (percent of resistant species at 256 ug/mL)
Procedure, shortened: (§3)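 Broth serial-dilution test in Sabouraud broth at pH 7.2 or 5.8, against 3 fresh clinical non-albicans isolates (two C. glabrata, one C. krusei). Inocula were 10³/mL, pre-grown 18 h at 37 °C. Compound was twofold-diluted over 0.25–256 µg/mL and read at 24 h, 37 °C for visible growth.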

[5] = tested on: Candida; experiment: Tested In vitro for antifungal activity against Candida species. at pH 7.2; procedure, shortened: as §1
[6] = tested on: Candida albicans; experiment: In vitro antifungal activity against 40 strains of Candida albicans at pH 7.2; (percent of resistant species at 256 ug/mL)
Procedure, shortened: (§4)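 Broth serial-dilution test in Sabouraud broth at pH 7.2 or 5.8, against 40 fresh clinical C. albicans isolates from hospitalized patients. Inocula were 10³/mL, pre-grown 18 h at 37 °C in Sabouraud dextrose broth. Compound from a DMSO/water stock was twofold-diluted over 0.25–256 µg/mL. Visible growth was read at 24 h, 37 °C.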

[7] = tested on: Candida albicans; experiment: In vitro antifungal activity against 40 strains of Candida albicans at pH 5.8; (range is from 0.25 to 32); procedure, shortened: as §2
[8] = tested on: Candida albicans; experiment: In vitro antifungal activity against 40 strains of Candida albicans at pH 7.2; procedure, shortened: as §2
[9] = tested on: Candida albicans; experiment: In vitro antifungal activity against 40 strains of Candida albicans at pH 5.8; procedure, shortened: as §2
[10] = tested on: Candida; experiment: Tested In vitro for antifungal activity against Candida species. at pH 7.2; (range is from 8 to 16); procedure, shortened: as §1
[11] = tested on: Candida; experiment: Tested In vitro for antifungal activity against Candida species. at pH 7.2; (percent of resistant species at 256 ug/mL); procedure, shortened: as §3
[12] = tested on: Candida; experiment: Tested in vitro for antifungal activity against Candida species. at pH 5.8; procedure, shortened: as §1
[13] = tested on: Candida albicans; experiment: IIn vitro antifungal activity against 40 strains of Candida albicans at pH 5.8; (percent of resistant species at 256 ug/mL); procedure, shortened: as §4
[14] = tested on: Candida albicans; experiment: Compound was tested for its anti-candida activity, expressed as ratio of minimum inhibitory concentration

| Compound | Ratio [3] | further results |
| --- | --- | --- |
| CCn1cc(-c2ccc(Cl)cc2)c([C@H](c2ccc(Cl)cc2Cl)n2ccnc2)c1 | 2.9 | Range [1]: 8 µg/mL; Range [2]: 16 µg/mL; Resistance [4]: 0%; MIC [5]: 13.3 µg/mL (≈ 30.9 µM); MIC50 [5]: 16 µg/mL (≈ 37.1 µM); MIC90 [5]: 16 µg/mL (≈ 37.1 µM); Resistance [6]: 0%; Range [7]: 32 µg/mL; MIC [8]: 3.2 µg/mL (≈ 7.43 µM); MIC50 [8]: 1 µg/mL (≈ 2.32 µM); MIC90 [8]: 2 µg/mL (≈ 4.64 µM); MIC [9]: 2.36 µg/mL (≈ 5.48 µM); MIC50 [9]: 1 µg/mL (≈ 2.32 µM); MIC90 [9]: 2 µg/mL (≈ 4.64 µM); Range [10]: 16 µg/mL; Resistance [11]: 0%; MIC [12]: 5.33 µg/mL (≈ 12.4 µM); MIC50 [12]: 4 µg/mL (≈ 9.29 µM); MIC90 [12]: 8 µg/mL (≈ 18.6 µM); Resistance [13]: 0% |
| Fc1ccc([C@@H](c2ccn(-c3ccc(F)cc3)c2)n2ccnc2)cc1 | 1 | – |
| COc1ccc(-c2cn(Cc3ccc(Cl)cc3Cl)cc2[C@@H](c2ccccc2)n2ccnc2)cc1 | 41 | – |
| COc1ccc([C@H](Cc2ccc(Cl)cc2)n2cnnc2)cc1 | 63 | – |
| Nc1ccc([C@@H](c2ccccc2)n2ccnc2)cc1 | 2.5 | – |
| c1ccc(-c2ccc([C@@H](c3ccccc3)n3ccnc3)cc2)cc1 [BIFONAZOLE] | – | MIC90 ratio [14]: 1 |
| COc1ccc([C@H](Cc2ccc(N)cc2)n2ccnc2)cc1 | 2.1 | – |
| c1ccc([C@@H](c2ccc(-n3cccc3)cc2)n2ccnc2)cc1 | 0.25 | – |
| Clc1ccc(Cn2cc(-c3ccccc3)c([C@@H](c3ccccc3)n3ccnc3)c2)c(Cl)c1 | 22 | – |
| COc1ccc([C@H](Cc2ccc([N+](=O)[O-])cc2)n2ccnc2)cc1 | 32 | – |
| CC[C@@H](c1ccc([N+](=O)[O-])cc1)[C@H](c1ccc(OC)cc1)n1ccnc1 | 7.3 | – |
| Cc1ccc([C@H](c2ccn(-c3ccc(Cl)cc3)c2)n2ccnc2)cc1 | 0.89 | – |
| COc1ccc(C[C@@H](c2ccc(OC)cc2)n2ccnc2)cc1 | 8 | – |

Further lines, with some results ahead:

| Ratio [3] | Compound | further results |
| --- | --- | --- |
| 3.8 | Cc1ccc(-c2cn(C)cc2[C@@H](c2ccccc2)n2ccnc2)cc1 | – |
| 123 | COc1ccc([C@H](Cc2ccccc2[N+](=O)[O-])n2ccnc2)cc1 | – |
| 0.46 | Clc1ccc(-c2c[nH]cc2[C@@H](c2ccccc2)n2ccnc2)cc1 | – |
| 29 | CCC(c1ccc(Cl)cc1)[C@@H](c1ccc(OC)cc1)n1cncn1 (stereo partly drawn) | – |
| 4 | Cn1cc(-c2ccc(F)cc2)c([C@@H](c2ccccc2)n2ccnc2)c1 | – |
| 0.13 | Cc1ccc([C@@H](c2ccc(-n3cccc3)cc2)n2ccnc2)cc1 | – |
| 21 | COc1ccc([C@H]([C@@H](Cc2ccc(Cl)cc2Cl)c2ccc(OC)cc2)n2ccnc2)cc1 | – |
| 66 | COc1ccc([C@H](Cc2cccc(F)c2)n2ccnc2)cc1 | – |
| 1 | Cc1ccc([C@H](c2ccn(-c3ccccc3)c2)n2ccnc2)cc1 | – |
| 2 | Fc1ccc([C@H](c2ccn(-c3ccccc3)c2)n2ccnc2)cc1 | – |
| 0.5 | Clc1ccc(-n2ccc([C@@H](c3ccccc3)n3ccnc3)c2)cc1 | – |
| 63 | CC[C@@H](c1ccc(Cl)cc1)[C@@H](c1ccc(OC)cc1)n1cnnc1 | – |
| 32 | COc1ccc([C@H](Cc2ccccc2Cl)n2cncn2)cc1 | – |
| 2.2 | O=[N+]([O-])c1ccc([C@@H](c2ccccc2)n2ccnc2)cc1 | – |
| 16 | COc1ccc([C@H](Cc2ccc(F)cc2)n2ccnc2)cc1 | – |
